# Active and inactive are the calls of the source. The calls are words filed in the database; no cut-off is given here.
# Tests used:
# COLO 205 = experiment: Growth inhibition of human COLO205 cells; format: functional
# Procedure, shortened: (§1)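 Five-dose testing was run within the NCI (Bethesda) in vitro Anticancer Screen Program on a panel of 53 human tumour cell lines from nine cancer types. Growth inhibition is reported as GI50.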
# MCF7 [1] = experiment: Induction of apoptosis in human MCF7 cells assessed as decrease in procaspase 7 level at 30 uM after 24 hrs by Western blot analysis; format: functional, cell-based
# Procedure, shortened: (§2)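 MCF-7 breast carcinoma cells were exposed to 30 µM compound for 24 h, with CA-4 as positive control. Cell lysates were then immunoblotted with antibodies to procaspase-7 and cleavage-specific PARP, using β-actin as loading control.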
# HOP-62 = experiment: Growth inhibition of human HOP62 cells; format: functional; procedure, shortened: as §1
# SF-268 = experiment: Growth inhibition of human SF268 cells; format: functional; procedure, shortened: as §1
# MDA-MB-435 = experiment: Growth inhibition of human MDA-MB-435 cells; format: functional; procedure, shortened: as §1
# OVCAR-8 = experiment: Growth inhibition of human OVCAR8 cells; format: functional; procedure, shortened: as §1
# SN12C = experiment: Growth inhibition of human SN12C cells; format: functional
# Procedure, shortened: (§3)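 Compounds that passed a preliminary screen were tested at five doses in the NCI (Bethesda) in vitro Anticancer Screen Program against a 53-line human tumour panel spanning leukemia, lung, colon, CNS, melanoma, ovarian, renal, prostate and breast. Growth inhibition is reported as GI50.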
# U-251 = experiment: Growth inhibition of human U251 cells; format: functional; procedure, shortened: as §3
# SK-OV-3 = experiment: Growth inhibition of human SKOV3 cells; format: functional; procedure, shortened: as §3
# MCF7 [2] = experiment: Cell cycle arrest in human MCF7 cells assessed as accumulation at G2/M phase at 10 uM after 24 hrs by FACS analysis; format: functional
# Procedure, shortened: (§4)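 MCF-7 breast carcinoma cells were exposed to 10 µM test compound for 24 h, with DMSO as the vehicle control. Cell-cycle distribution was read by FACS as the percentage of cells in G0, G1, S and G2/M.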
# NCI-H226 = experiment: Growth inhibition of human NCI-H226 cells; format: functional; procedure, shortened: as §1
# MCF7 [3] = experiment: Cell cycle arrest in human MCF7 cells assessed as accumulation at S phase at 30 uM after 24 hrs by FACS analysis; format: functional
# Procedure, shortened: (§5)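 MCF-7 cells were treated at 30 µM for 24 h alongside a DMSO control. Fractions in G0, G1, S and G2/M phases were measured by FACS, and values are means of three experiments.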
# K562 = experiment: Growth inhibition of human K562 cells; format: functional; procedure, shortened: as §1
# UACC-62 = experiment: Growth inhibition of human UACC62 cells; format: functional; procedure, shortened: as §3
# A498 = experiment: Growth inhibition of human A498 cells; format: functional; procedure, shortened: as §1
# HCT-15 = experiment: Growth inhibition of human HCT15 cells; format: functional; procedure, shortened: as §1
# SNB-75 = experiment: Growth inhibition of human SNB75 cells; format: functional; procedure, shortened: as §3
# MCF7 [4] = experiment: Cell cycle arrest in human MCF7 cells assessed as accumulation at S phase at 10 uM after 24 hrs by FACS analysis; format: functional; procedure, shortened: as §4
# PC-3 = experiment: Growth inhibition of human PC3 cells; format: functional; procedure, shortened: as §1
# NCI-H522 = experiment: Growth inhibition of human NCI-H522 cells; format: functional; procedure, shortened: as §1
# HCC 2998 = experiment: Growth inhibition of human HCC2998 cells; format: functional; procedure, shortened: as §1
# [5] = Growth inhibition of human Hs 578T cells; format: functional; procedure, shortened: as §1
# ACHN = experiment: Growth inhibition of human ACHN cells; format: functional; procedure, shortened: as §1
# NCI/ADR-RES = experiment: Growth inhibition of human NCI/ADR-RES cells; format: functional; procedure, shortened: as §1
# MCF7 [6] = experiment: Cell cycle arrest in human MCF7 cells assessed as accumulation at G0 phase at 30 uM after 24 hrs by FACS analysis; format: functional; procedure, shortened: as §5
# NCI-H322M = experiment: Growth inhibition of human NCI-H322M cells; format: functional; procedure, shortened: as §1
# BT-549 = experiment: Growth inhibition of human BT549 cells; format: functional; procedure, shortened: as §1
# SF-539 = experiment: Growth inhibition of human SF539 cells; format: functional; procedure, shortened: as §1
# LOX IMVI = experiment: Growth inhibition of human LOXIMVI cells; format: functional; procedure, shortened: as §1
# EKVX = experiment: Growth inhibition of human EKVX cells; format: functional; procedure, shortened: as §1
# SK-MEL-2 = experiment: Growth inhibition of human SK-MEL-2 cells; format: functional; procedure, shortened: as §1
# T47D = experiment: Growth inhibition of human T47D cells; format: functional; procedure, shortened: as §3
# UACC-257 = experiment: Growth inhibition of human UACC257 cells; format: functional; procedure, shortened: as §3
# [7] = Growth inhibition of human RPMI8266 cells; format: functional; procedure, shortened: as §1
# MCF7 [8] = experiment: Cell cycle arrest in human MCF7 cells assessed as accumulation at G2/M phase at 30 uM after 24 hrs by FACS analysis; format: functional; procedure, shortened: as §5
# NCI-H460 = experiment: Growth inhibition of human NCI-H460 cells; format: functional; procedure, shortened: as §1
# 786-0 = experiment: Growth inhibition of human 786-0 cells; format: functional; procedure, shortened: as §1
# SW-620 = experiment: Growth inhibition of human SW620 cells; format: functional; procedure, shortened: as §3
# MCF7 [9] = experiment: Induction of apoptosis in human MCF7 cells assessed as […] in PARP cleavage at 30 uM after 24 hrs by Western blot analysis; format: functional, cell-based; procedure, shortened: as §2
# NCI-H23 = experiment: Growth inhibition of human NCI-H23 cells; format: functional; procedure, shortened: as §1
# SK-MEL-28 = experiment: Growth inhibition of human SK-MEL-28 cells; format: functional; procedure, shortened: as §1
# KM12 = experiment: Growth inhibition of human KM12 cells; format: functional; procedure, shortened: as §1
# HCT-116 = experiment: Growth inhibition of human HCT116 cells; format: functional; procedure, shortened: as §1
# CAKI-1 = experiment: Growth inhibition of human Caki1 cells; format: functional; procedure, shortened: as §1
# M14 = experiment: Growth inhibition of human M14 cells; format: functional; procedure, shortened: as §1
# MCF7 [10] = experiment: Growth inhibition of human MCF7 cells; format: functional; procedure, shortened: as §1
# RXF 393 = experiment: Growth inhibition of human RXF393 cells; format: functional; procedure, shortened: as §1
# A549 = experiment: Growth inhibition of human A549 cells; format: functional; procedure, shortened: as §1
# SNB-19 = experiment: Growth inhibition of human SNB19 cells; format: functional; procedure, shortened: as §3
# MCF7 [11] = experiment: Cell cycle arrest in human MCF7 cells assessed as accumulation at G1 phase at 30 uM after 24 hrs by FACS analysis; format: functional; procedure, shortened: as §5
# TK-10 = experiment: Growth inhibition of human TK10 cells; format: functional; procedure, shortened: as §3
# HT-29 = experiment: Growth inhibition of human HT-29 cells; format: functional; procedure, shortened: as §1
# UO-31 = experiment: Growth inhibition of human UO31 cells; format: functional; procedure, shortened: as §3
# OVCAR-3 = experiment: Growth inhibition of human OVCAR-3 cells; format: functional; procedure, shortened: as §1
# SK-MEL-5 = experiment: Growth inhibition of human SK-MEL-5 cells; format: functional; procedure, shortened: as §1
# SF-295 = experiment: Growth inhibition of human SF295 cells; format: functional; procedure, shortened: as §1
# MDA-MB-231 = experiment: Growth inhibition of human MDA-MB-231 cells; format: functional; procedure, shortened: as §1
# HOP-92 = experiment: Growth inhibition of human HOP92 cells; format: functional; procedure, shortened: as §1
# OVCAR-5 = experiment: Growth inhibition of human OVCAR5 cells; format: functional; procedure, shortened: as §1
# Malme-3M = experiment: Growth inhibition of human MALME-3M cells; format: functional; procedure, shortened: as §1
# MCF7 [12] = experiment: Cell cycle arrest in human MCF7 cells assessed as accumulation at G0 phase at 10 uM after 24 hrs by FACS analysis; format: functional; procedure, shortened: as §4
# OVCAR-4 = experiment: Growth inhibition of human OVCAR4 cells; format: functional; procedure, shortened: as §1
# MCF7 [13] = experiment: Cell cycle arrest in human MCF7 cells assessed as accumulation at G1 phase at 10 uM after 24 hrs by FACS analysis; format: functional; procedure, shortened: as §4
smiles,measurement,setting,value
COc1cc(/C=C/C(=O)c2cccc(-n3cc(-c4ccccc4)[nH]c3=O)c2)ccc1O,GI50,COLO 205,2210 nM
same,Activity,MCF7 [1],Active
same,GI50,HOP-62,1480 nM
same,GI50,SF-268,2070 nM
same,GI50,MDA-MB-435,2140 nM
same,GI50,OVCAR-8,4110 nM
same,GI50,SN12C,3310 nM
same,GI50,U-251,2110 nM
same,GI50,SK-OV-3,3760 nM
same,Activity,MCF7 [2],48.85%
same,GI50,NCI-H226,2600 nM
same,Activity,MCF7 [3],2.41%
same,GI50,K562,2040 nM
same,GI50,UACC-62,2010 nM
same,GI50,A498,1680 nM
same,GI50,HCT-15,2730 nM
same,GI50,SNB-75,3900 nM
same,Activity,MCF7 [4],14.13%
same,GI50,PC-3,2520 nM
same,GI50,NCI-H522,2360 nM
same,GI50,HCC 2998,1510 nM
same,GI50,[5],4160 nM
same,GI50,ACHN,2500 nM
same,GI50,NCI/ADR-RES,2920 nM
same,Activity,MCF7 [6],40.05%
same,GI50,NCI-H322M,3390 nM
same,GI50,BT-549,2780 nM
same,GI50,SF-539,1910 nM
same,GI50,LOX IMVI,1880 nM
same,GI50,EKVX,3900 nM
same,GI50,SK-MEL-2,3650 nM
same,GI50,T47D,2700 nM
same,GI50,UACC-257,6810 nM
same,GI50,[7],1670 nM
same,Activity,MCF7 [8],7.63%
same,GI50,NCI-H460,1950 nM
same,GI50,786-0,1350 nM
same,GI50,SW-620,2290 nM
same,Activity,MCF7 [9],Active
same,GI50,NCI-H23,2020 nM
same,GI50,SK-MEL-28,1850 nM
same,GI50,KM12,1610 nM
same,GI50,HCT-116,1400 nM
same,GI50,CAKI-1,2190 nM
same,GI50,M14,2610 nM
same,GI50,MCF7 [10],1550 nM
same,GI50,RXF 393,2270 nM
same,GI50,A549,3850 nM
same,GI50,SNB-19,2960 nM
same,Activity,MCF7 [11],49.91%
same,GI50,TK-10,5290 nM
same,GI50,HT-29,3770 nM
same,GI50,UO-31,2180 nM
same,GI50,OVCAR-3,2290 nM
same,GI50,SK-MEL-5,1590 nM
same,GI50,SF-295,3040 nM
same,GI50,MDA-MB-231,3360 nM
same,GI50,HOP-92,2270 nM
same,GI50,OVCAR-5,2040 nM
same,GI50,Malme-3M,2670 nM
same,Activity,MCF7 [12],11.17%
same,GI50,OVCAR-4,5190 nM
same,Activity,MCF7 [13],25.85%

# Source: ChEMBL document CHEMBL1208778, “Synthesis and anti-cancer activity of chalcone linked imidazolones” (2010)
